Laboratory results reported in article PMC5033602 (Investigative Ophthalmology & Visual Science, 2016).
Read-outs that look alike come from different tables or passages of the source.

Experiments:
ARPE-19 cells [1] = experiment: Cell viability; format: cell-based, human
Summary of the method: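 ARPE-19 cells (passages 27–40; DMEM/F-12, 10% FBS, 37°C, 5% CO₂) were plated at 2 × 10⁴ cells/well and grown to confluence (72 h). After 8 h starvation in 0.5% serum, cells received increasing H₂O₂ plus TNF-α (10 ng/mL), with or without test peptide, for 16 h. Relative live-cell numbers came from intracellular ATP luminescence; each point is the mean of duplicate wells.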

primary pig RPE cells [2] = experiment: Cell viability; format: cell-based; conditions: 50-250 μM H2O2, 10 ng/mL TNF-α
Summary of the method: (§1)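 Primary pig RPE cultures plated at 2 × 10⁴ cells/well (96-well) and grown to confluence (72 h), then exposed to H₂O₂ with TNF-α (10 ng/mL) and test peptide for the indicated time. Live cells were measured as intracellular ATP luminescence (CellTiter-Glo) and dead cells as dead-cell protease luminescence (CytoTox-Glo), with lysis reagent added for total-cell signal. Relative cell numbers are from duplicate wells.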

ARPE-19 cells [3] = experiment: Pyknotic nuclei counting; format: cell-based, human; conditions: 600 μM H2O2, 16 hours, Hoechst stain
Summary of the method: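 ARPE-19 cells were serum-starved, then treated with 600 μM H₂O₂ and test peptide together for 16 h. Cells were fixed in methanol (15 min, RT) and stained with 5 μM Hoechst in PBS (15 min, RT). Five random fields per well were imaged, and pyknotic nuclei were counted as a percentage of total cells.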

PNPLA2 = experiment: RT-PCR, PNPLA2 mRNA in ARPE-19; format: cell-based, human; conditions: H2O2 200, 400, 500, 600, 800 μM plus 10 ng/mL TNF-α, 8 hours, relative to 18S, duplicate wells
Summary of the method: (§2)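 Confluent ARPE-19 cells were starved in 0.5% serum for 8 h, then treated with H₂O₂ plus TNF-α. Total RNA was purified on silica columns, and 1 μg was reverse transcribed with SuperScript III. mRNA was measured by semiquantitative real-time RT-PCR with gene-specific primers and 18S primers as internal control.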

ALOX5 = experiment: RT-PCR, ALOX5 mRNA in ARPE-19; format: cell-based, human; conditions: H2O2 200, 400, 500, 600, 800 μM plus 10 ng/mL TNF-α, 8 hours, relative to 18S, duplicate wells
Summary of the method: as §2

PEDF-R = experiment: Immunoblot, PEDF-R protein in ARPE-19 lysates; format: cell-based, human; conditions: H2O2 plus 10 ng/mL TNF-α, 8 hours
Summary of the method: (§3)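 ARPE-19 cells (passages 27–40) were grown in DMEM/F-12 with 10% FBS at 37°C, 5% CO₂ to confluency and starved in 0.5% serum for 8 h. They were then exposed to graded H₂O₂ with 10 ng/mL TNF-α for 8 h. Total lysates were run on SDS-PAGE and immunoblotted, then stripped and reprobed for β-tubulin as loading control. Duplicate wells; each experiment at least twice.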

5-LOX = experiment: Immunoblot, 5-LOX protein in ARPE-19 lysates; format: cell-based, human; conditions: H2O2 plus 10 ng/mL TNF-α, 8 hours
Summary of the method: as §3

ARPE-19 cells [4] = conditions: cited from earlier work
ARPE-19 cells [5] = experiment: Cell death; format: cell-based, human; conditions: for Number of dead cells under oxidative stress: H2O2 (600 μM for SCR comparison), dead cell protease activity
Summary of the method: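 ARPE-19 cells (passages 27–40) grown in DMEM/F-12 with 10% FBS at 37°C, 5% CO₂, plated at 2 × 10⁴ cells/well (96-well) and cultured to confluency (72 h). Serum-starved 8 h in 0.5% serum, then exposed 16 h to H₂O₂ (600 μM for scrambled-control comparison) plus TNF-α (10 ng/mL) with test peptides. Dead-cell protease activity read by CytoTox-Glo; duplicate wells ± SD.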

primary pig RPE cells [6] = experiment: Cell death; format: cell-based; conditions: pig primary RPE; H2O2/TNF-α
Summary of the method: as §1

PEDF = conditions: peptides from Leu159-Met325 of PEDF-R; cited from earlier work
ARPE-19 cells [7] = experiment: Detection of reactive oxygen species; format: cell-based, human; conditions: increasing H2O2 with or without 10 ng/mL TNF-α
Summary of the method: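 Confluent ARPE-19 cells in 96-well black plates were serum-starved (0.5% serum, 8 h), then given increasing H₂O₂ with or without 10 ng/mL TNF-α, plus test peptide. CellRox Green was added 30 min before the end point, and fluorescence was read at ex 485/em 520 nm. Triplicate wells per point; each experiment was run twice.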

human recombinant 5-LOX = experiment: His-tag pull-down assay, 5-LOX and PEDF-R; format: binding; conditions: 5-LOX 250 ng, PEDF-R ∼350 and 700 ng, 0.1 M sodium phosphate, 50 mM NaCl, 0.1% NP-40, 4°C, 2 hours, Ni-NTA, Western blot
PEDF-R (PNPLA2) = conditions: cited from earlier work

Molecule: OO [H2O2]
- Relative cell numbers with increasing H2O2 (ARPE-19 cells [1]; 100-1000 μM H2O2, 10 ng/mL TNF-α, 16 hours): concentration-dependent decrease in cell numbers
- Relative cell numbers with increasing H2O2 (primary pig RPE cells [2]): concentration-dependent decrease in cell numbers
- Pyknotic nuclei level (ARPE-19 cells [3]): resulted in an increase
- PNPLA2 mRNA level (PNPLA2): decreased the levels of PNPLA2
- ALOX5 mRNA level (ALOX5): remained unchanged
- PEDF-R protein level (PEDF-R): paralleled those for expression of their respective genes
- 5-LOX protein level (5-LOX): paralleled those for expression of their respective genes
- Death mechanism of ARPE-19 cells (ARPE-19 cells [4]; 400 and 600 μM H2O2): apoptosis
- Death mechanism of ARPE-19 cells (ARPE-19 cells [4]; H2O2 higher than 600 μM): necrosis
- Death mechanism of ARPE-19 cells (ARPE-19 cells [4]; TNF-α (10 ng/mL) and 400 to 800 μM H2O2): apoptotic mechanism via caspase activation

Molecule: E5b: PEDF-R peptide Ile^193-Leu^232, overlapping P1 (ICPQDSSTNIHELRVTNTSIQFNLRNLYRLSKALFPPEPL)
- Cell viability under oxidative stress (ARPE-19 cells [1]; H2O2/TNF-α, ATP live cell biomarker, duplicate wells): promoted cell viability
- Pyknotic nuclei level (ARPE-19 cells [3]): resulted in a decrease of pyknotic nuclei level
- Number of dead cells under oxidative stress (ARPE-19 cells [5]): decreased cell death of RPE cells undergoing oxidative stress
- Protection from oxidative stress-induced cell death (summary) (ARPE-19 cells [5]; H2O2/TNF-α): protected ARPE-19 and pig primary RPE cells from oxidative stress–induced cell death in a specific and concentration-dependent fashion
- Protection from oxidative stress-induced cell death (summary) (primary pig RPE cells [6]): protected ARPE-19 and pig primary RPE cells from oxidative stress–induced cell death in a specific and concentration-dependent fashion
- PEDF-binding affinity (PEDF): retain the PEDF-binding affinity of PEDF-R

Molecule: H-KRLQFEPRNYPSLLSTALPNILFRRLGGKFQDMRELCVYL-OH [SCR]
- Number of dead cells under oxidative stress (ARPE-19 cells [5]): did not decrease the number of dead cells

Molecule: TNF-α
- ROS production, presence versus absence of TNF-α (ARPE-19 cells [7]): comparable under both conditions

B1: His6-tag-PEDF-R: human recombinant His6/Xpress-tagged PEDF-R made by cell-free in vitro protein synthesis (protein)
chain: MFPREKTWNISFAGCGFLGVYYVGVASCLREHAPFLVANATHIYGASAGALTATALVTGVCLGEAGAKFIEVSKEARKRFLGPLHPSFNLVKIIRSFLLKVLPADSHEHASGRLGISLTRVSDGENVIISHFNSKDELIQANVCSGFIPVYCGLIPPSLQGVRYVDGGISDNLPLYELKNTITVSPFSGESDICPQDSSTNIHELRVTNTSIQFNLRNLYRLSKALFPPEPLVLREMCKQGYRDGLRFLQRNGLLNRPNPLLALPPARPHGPEDKDQAVESAQAEDYSQLPGEDHILEHLPARLNEALLEACVEPTDLLTTLSNMLPVRLATAMMVPYTLPLESALSFTIRLLEWLPDVPEDIRWMKEQTGSICQYLVMRAKRKLGRHLPSRLPEQVELRRVQSLPSVPLSCAAYREALPGWMRNNLSLGDALAKWEECQRQLLLGLFCTNVAFPPEALRMRAPADPAPAPADPASPQHQLAGPAPLLSTPAPEARPVIGALGL
modifications: left off: His6, end not stated, kept | Xpress, end not stated, kept
- Bound 5-LOX in pull-down with His6-tag-PEDF-R (human recombinant 5-LOX): proportional increase of bound 5-LOX
- Bound 5-LOX in pull-down with His6-tag-PEDF-R (human recombinant 5-LOX; listed as His6/Xpress-tagged PEDF-R): via ionic interactions

B2: PEDF: pigment epithelium-derived factor, stimulates PEDF-R (protein, UniProt P36955 20-418, looked up)
Pigment epithelium-derived …: QNPASPPEEGSPDPDSTGALVEEEDPFFKVPVNKLAAAVSNFGYDLYRVRSSTSPTTNVLLSPLSVATALSALSLGAEQRTESIIHRALYYDLISSPDIHGTYKELLDTVTAPQKNLKSASRIVFEKKLRIKSSFVAPLEKSYGTRPRVLTGNPRLDLQEINNWVQAQMKGKLARSTKEIPDEISILLLGVAHFKGQWVTKFDSRKTSLEDFYLDEERTVRVPMMSDPKAVLRYGLDSDLSCKIAQLPLTGSMSIIFFLPLKVTQNLTLIEESLTSEFIHDIDRELKTVQAVLTVPKLKLSYEGEVTKSLQEMKLQSLFDSPDFSKITGKPIKLTQVEHRAGFEWNEDGAGTTPSPGLQPAHLTFPLDYHLNQPFIFVLRDTDTGALLFIGKILDPRGP
- Effect on PEDF-R (PNPLA2) enzyme activity (PEDF-R (PNPLA2)): stimulated

B3: CGI-58: protein that stimulates PEDF-R (PNPLA2) activity (protein, UniProt Q8WTS1 2-349, looked up)
1-acylglycerol-3-phosphate …: AAEEEEVDSADTGERSGWLTGWLPTWCPTSISHLKEAEEKMLKCVPCTYKKEPVRISNGNKIWTLKFSHNISNKTPLVLLHGFGGGLGLWALNFGDLCTNRPVYAFDLLGFGRSSRPRFDSDAEEVENQFVESIEEWRCALGLDKMILLGHNLGGFLAAAYSLKYPSRVNHLILVEPWGFPERPDLADQDRPIPVWIRALGAALTPFNPLAGLRIAGPFGLSLVQRLRPDFKRKYSSMFEDDTVTEYIYHCNVQTPSGETAFKNMTIPYGWAKRPMLQRIGKMHPDIPVSVIFGARSCIDGNSGTSIQSLRPHSYVKTIAILGAGHYVYADQPEEFNQKVKEICDTVD
- Effect on PEDF-R (PNPLA2) enzyme activity (PEDF-R (PNPLA2)): stimulated

B4: G0S2: G(0)/G(1) switch gene 2, inhibits PEDF-R (PNPLA2) (protein, UniProt P27469 1-103, looked up)
G0/G1 switch protein 2: METVQELIPLAKEMMAQKRKGKMVKLYVLGSVLALFGVVLGLMETVCSPFTAARRLRDQEAAVAELQAALERQALQKQALQEKGKQQDTVLGGRALSNRQHAS
- Effect on PEDF-R (PNPLA2) enzyme activity (PEDF-R (PNPLA2)): inhibited

B5: perilipin 5: protein that inhibits PEDF-R (PNPLA2) activity (protein, UniProt Q00G26 1-463, looked up)
Perilipin-5: MSEEEAAQIPRSSVWEQDQQNVVQRVVALPLVRATCTAVCDVYSAAKDRHPLLGSACRLAENCVCGLTTRALDHAQPLLEHLQPQLATMNSLACRGLDKLEEKLPFLQQPSETVVTSAKDVVASSVTGVVDLARRGRRWSVELKRSVSHAVDVVLEKSEELVDHFLPMTEEELAALAAEAEGPEVGSVEDQRRQQGYFVRLGSLSARIRHLAYEHSVGKLRQSKHRAQDTLAQLQETLELIDHMQCGVTPTAPACPGKVHELWGEWGQRPPESRRRSQAELETLVLSRSLTQELQGTVEALESSVRGLPAGAQEKVAEVRRSVDALQTAFADARCFRDVPAAALAEGRGRVAHAHACVDELLELVVQAVPLPWLVGPFAPILVERPEPLPDLADLVDEVIGGPDPRWAHLDWPAQQRAWEAEHRDGSGNGDGDRMGVAGDICEQEPETPSCPVKHTLMPELDF
- Effect on PEDF-R (PNPLA2) enzyme activity (PEDF-R (PNPLA2)): inhibited
